From ChEMBL document CHEMBL1275391, “Design, synthesis, and preclinical evaluation of new 5,6- (or 6,7-) disubstituted-2-(fluorophenyl)quinolin-4-one derivatives as potent antitumor agents” (J Med Chem, 2010) come the findings set out here.

For orientation: IC50 means the concentration at which inhibition is half-maximal. High values mean weaker potency in that assay, low ones greater potency in that assay.

Calls of active or inactive are those of the source. The rule behind the calls is not given here. Bounds are passed on as bounds.

One data set concerns HL-60. Put plainly: Cytotoxicity against human HL60 cells after 48 hrs by MTT assay. Type of data set: functional, cell-based. The following applies: HL-60, 48 h. An outline of the steps: (§1)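 Cells exposed to a range of compound concentrations for 48 h, washed once with PBS, then incubated with MTT for 2 h. Formazan dissolved in DMSO and absorbance read at 570 nm. IC50 taken as the concentration giving 50% inhibition of proliferation.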

The subject of another data set is HCT-116. Put plainly: Cytotoxicity against human HCT116 cells after 48 hrs by MTT assay. Type of data set: functional, cell-based. As to conditions: HCT-116, 48 h. Put shortly: as §1
A general note: Tetrazolium dyes change colour on reduction, which living cells bring about.

Data set [1] in a line: Cytotoxicity against human Hep3B cells after 48 hrs by MTT assay. Type of data set: functional, cell-based, Hep 3B2. An outline of the steps: as §1
For a further data set, the system named is NCI-H460. Kind of data set: Cytotoxicity against human H460 cells after 48 hrs by MTT assay. In kind it is functional, cell-based. As to conditions: NCI-H460, 48 h. An outline of the steps:
as §1

In data set [2] the test system is Hep 3B2. Kind of data set: Antitumor activity against human Hep3B cells xenografted in po dosed BALB/c nude mouse assessed as inhibition of tumor growth administered qd for 5 times per week for 4 weeks measured on day 28. In kind it is functional, organism-based. An outline of the steps: (§2)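 Male Balb/c nude mice, 4-6 weeks, 18-20 g; 2 × 10^6 Hep3B cells in 0.1 mL injected subcutaneously into right flank. Dosing began when tumors exceeded 100 mm3 (day 0), given po or iv once daily, 5 days/week for 4 weeks, stopped day 28. Tumor volume (length × width² × 0.5) and body weight recorded every 7 days; T/C = (Tn − T0)/(Cn − C0) × 100%.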
(A xenograft is tissue or cells of one species grown in another, often human tumour cells in immunodeficient mice.)

Data set [3] relates to Hep 3B2. Kind of data set: Antitumor activity against human Hep3B cells xenografted in BALB/c nude mouse assessed as inhibition of tumor growth administered at 7.5 to 30 mg/kg, po qd for 5 times per week for 4 weeks. Type of data set: functional, organism-based. As to conditions: TDE = time-dependent effect. An outline of the steps:
as §2

The subject of data set [4] is Hep 3B2. Kind of data set: Antitumor activity against human Hep3B cells xenografted in iv dosed BALB/c nude mouse assessed as inhibition of tumor growth administered qd for 5 times per week for 4 weeks measured on day 28. Type of data set: functional, organism-based. Put shortly:
as §2

The subject of data set [5] is Hep 3B2. Kind of data set: Antitumor activity against human Hep3B cells xenografted in BALB/c nude mouse assessed as inhibition of tumor growth administered at 7.5 to 30 mg/kg, iv qd for 5 times per week for 4 weeks. In kind it is functional, organism-based. The following applies: TDE = time-dependent effect. An outline of the steps: as §2
Data set [6] deals with Hep 3B2. Put plainly: Antitumor activity against human Hep3B cells xenografted in BALB/c nude mouse assessed as inhibition of tumor growth administered at 7.5 mg/kg, po qd for 5 times per week for 4 weeks. Type of data set: functional, organism-based. The arrangement: dose 7.5 mg/kg. Put shortly:
as §2

The subject of data set [7] is Hep 3B2. Kind of data set: Antitumor activity against human Hep3B cells xenografted in BALB/c nude mouse assessed as inhibition of complete tumor growth administered at 30 mg/kg, po qd for 5 times per week for 4 weeks. Type of data set: functional, organism-based. The arrangement: dose 30 mg/kg. An outline of the steps: as §2
A further data set concerns Mus musculus. Put plainly: Toxicity in human Hep3B cells xenografted BALB/c nude mouse assessed as change in body weight at 7.5 to 30 mg/kg, po qd for 5 times per week for 4 weeks measured on day 28. In kind it is organism-based, Hep 3B2. The following applies: in vivo, 672 h. The arrangement: dose 7.5-30 mg/kg, route oral. Put shortly: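 Male Balb/c nude mice, 4-6 weeks old and 18-20 g, were housed under SPF conditions. Each received 2 × 10^6 Hep3B cells in 0.1 mL s.c. into the right flank. Once tumors exceeded 100 mm3 (day 0), animals were grouped and dosed orally once daily, 5 days/week for 4 weeks. Body weight and tumor size were recorded every 7 days up to day 28.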

For data set [8], the system named is Hep 3B2. Put plainly: Antitumor activity against human Hep3B cells xenografted in BALB/c nude mouse assessed as inhibition of tumor growth administered at 7.5 mg/kg, po qd for 5 times per week for 4 weeks.

As to `O=c1cc(-c2ccc(F)cc2)[nH]c2ccc3c(c12)OCO3`, the 50% inhibitory concentration (IC50) (in the data set on HL-60; in the data set on HCT-116; in data set [1]; in the data set with NCI-H460) was > 10 µM throughout.
With `COc1cc2c(=O)cc(-c3ccccc3F)[nH]c2cc1O`, the half-inhibitory concentration (IC50) amounted to 1.3 µM in the data set on HL-60, 5.8 µM in the data set with HCT-116, 5.3 µM in data set [1] and 4.4 µM in the data set on NCI-H460.
Turning to `COc1cc2c(=O)cc(-c3ccc(F)cc3)[nH]c2cc1O`, the IC50 with HL-60 was 38.2 µM; in the data set on HCT-116, > 100 µM; in data set [1], > 100 µM; in the data set with NCI-H460 it was > 100 µM.
With `COc1ccc2[nH]c(-c3ccc(F)cc3)cc(=O)c2c1OC`, the IC50 is 2 µM in the data set on HL-60, > 20 µM in the data set on HCT-116, > 20 µM in data set [1] and > 20 µM with NCI-H460.
Take `O=c1cc(-c2ccccc2F)[nH]c2ccc3c(c12)OCO3`: the IC50 in the data set with HL-60 turned out to be 1 µM; in the data set on HCT-116, 2.1 µM; in data set [1], 1.9 µM; in the data set with NCI-H460, 4.5 µM.
Take `O=c1cc(-c2ccc(F)cc2)[nH]c2ccc(O)c(O)c12`: the IC50 is 38.6 µM in the data set with HL-60, > 100 µM with HCT-116, 100 µM in [1] and 100 µM with NCI-H460.
For the compound `COc1cc2c(=O)cc(-c3cccc(F)c3)[nH]c2cc1O`, the concentration for half-maximal inhibition (IC50) in the data set with HL-60 was determined as 0.9 µM; in the data set on HCT-116, 1.1 µM; in data set [1] it was 5.3 µM; in the data set with NCI-H460 it was 4.8 µM.
Consider `COc1ccc2[nH]c(-c3ccccc3F)cc(=O)c2c1O`, for which the IC50 in the data set on HL-60 turned out to be 0.07 µM; in the data set on HCT-116 it was 0.05 µM; in data set [1], 0.05 µM; in the data set with NCI-H460 it was 0.11 µM.
Regarding `COc1ccc2[nH]c(-c3ccc(F)cc3)cc(=O)c2c1O`, the IC50 with HL-60 was determined as 1.8 µM; in the data set with HCT-116, 2.4 µM; in data set [1], 11 µM; with NCI-H460, 8.8 µM.
Take `O=c1cc(-c2ccccc2F)[nH]c2ccc(O)c(O)c12`: the 50% inhibitory concentration (IC50) came to 0.5 µM in the data set with HL-60, 0.6 µM in the data set on HCT-116, 3.9 µM in data set [1] and 4.1 µM in the data set on NCI-H460.
Taken in the same sequence, the figures for `COc1ccc2[nH]c(-c3cccc(F)c3)cc(=O)c2c1OC` were 1.3 µM, 1.2 µM, 2.6 µM and 3.5 µM.
Regarding `O=c1cc(-c2cccc(F)c2)[nH]c2ccc(O)c(O)c12`, the IC50 in the data set with HL-60 came out at 0.3 µM; in the data set with HCT-116, 8.2 µM; in [1] it was 6.9 µM; in the data set with NCI-H460 it was 6.1 µM.
Regarding `COc1ccc2[nH]c(-c3ccccc3F)cc(=O)c2c1OC`, the IC50 in the data set with HL-60 is 3.7 µM; with HCT-116, > 20 µM; in data set [1], > 20 µM; in the data set on NCI-H460, > 20 µM.
Turning to `O=c1cc(-c2cccc(F)c2)[nH]c2ccc3c(c12)OCO3`, the half-maximal inhibitory concentration (IC50) came out at 0.7 µM with HL-60, 2.5 µM in the data set with HCT-116, 2.4 µM in data set [1] and 3.2 µM with NCI-H460.
Regarding `COc1ccc2[nH]c(-c3cccc(F)c3)cc(=O)c2c1OP(=O)([O-])[O-].[Na+].[Na+]`, the Activity result with Hep 3B2 [2] was “Dose-dependent effect”; in the data set on Hep 3B2 [3], “tde”; in the data set on Hep 3B2 [4] it was “Dose-dependent effect”; in the data set on Hep 3B2 [5] it was “tde”; in the data set on Mus musculus, “Non-toxic”. The outcome with Hep 3B2 [6], in the data set on Hep 3B2 [7] and with Hep 3B2 [8] was Active.
Turning to `O=c1cc(-c2ccccc2F)[nH]c2cc3c(cc12)OCO3`, the IC50 with HL-60 stood at 0.08 µM; with HCT-116, 0.15 µM; in data set [1], 0.13 µM; with NCI-H460, 0.14 µM.
